Assays:
Cathepsin S = Cathepsin S (Homo sapiens, UniProt P25774); assay: Inhibition of cathepsin S
Summary of the method: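 Cathepsin S 0.7 nM with inhibitor (added in DMSO), 5 min at 37 °C in pH 6.1 phosphate buffer containing NaCl, DTT, EDTA and Tween-20. IC50 from V_i/V_o plot, converted to K_i via IC50 − E_t/2.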

Cathepsin B = Cathepsin B (Homo sapiens, UniProt P07858); assay: Inhibition of cathepsin B
Summary of the method: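 Cathepsin B (2 nM) in pH 6.1 phosphate/NaCl/DTT/EDTA/Tween-20 buffer, preincubated with inhibitor (in DMSO) for 5 min at 37 °C. Cbz-Phe-Arg-AMC 2.5 µM then added and AMC followed for 5 min (ex 355/em 450 nm). Five inhibitor levels spanning 10–90% inhibition, in duplicate. IC50 from V_i/V_o plots, converted as K_i = IC50 − E_t/2.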

Cathepsin K = target: T1, Cathepsin K (Homo sapiens, UniProt P43235); assay: Inhibition of cathepsin K
T1 sequence (P43235 whole entry): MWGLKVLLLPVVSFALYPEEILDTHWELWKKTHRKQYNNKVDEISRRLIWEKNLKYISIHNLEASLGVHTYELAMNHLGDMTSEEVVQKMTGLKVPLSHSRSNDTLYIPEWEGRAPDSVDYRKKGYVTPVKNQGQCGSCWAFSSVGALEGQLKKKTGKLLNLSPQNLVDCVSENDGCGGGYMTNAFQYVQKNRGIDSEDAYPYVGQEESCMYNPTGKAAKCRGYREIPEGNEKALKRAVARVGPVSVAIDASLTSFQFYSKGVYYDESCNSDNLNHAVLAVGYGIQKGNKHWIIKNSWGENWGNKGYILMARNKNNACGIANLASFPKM
Summary of the method: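 Cathepsin K at 10 nM, preincubated 5 min at 37 °C with DMSO-delivered inhibitor in pH 6.1 sodium phosphate buffer with NaCl, DTT, EDTA, Tween-20. Then 2.5 µM Cbz-Phe-Arg-AMC; AMC release monitored for 5 min (ex 355/em 450 nm). Duplicates at five inhibitor concentrations giving 10–90% inhibition. K_i = IC50 − E_t/2, with IC50 from V_i/V_o versus concentration.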

Procathepsin L = Procathepsin L (Homo sapiens, UniProt P07711); assay: Inhibition of cathepsin L
Procathepsin L, sequence (P07711 whole entry): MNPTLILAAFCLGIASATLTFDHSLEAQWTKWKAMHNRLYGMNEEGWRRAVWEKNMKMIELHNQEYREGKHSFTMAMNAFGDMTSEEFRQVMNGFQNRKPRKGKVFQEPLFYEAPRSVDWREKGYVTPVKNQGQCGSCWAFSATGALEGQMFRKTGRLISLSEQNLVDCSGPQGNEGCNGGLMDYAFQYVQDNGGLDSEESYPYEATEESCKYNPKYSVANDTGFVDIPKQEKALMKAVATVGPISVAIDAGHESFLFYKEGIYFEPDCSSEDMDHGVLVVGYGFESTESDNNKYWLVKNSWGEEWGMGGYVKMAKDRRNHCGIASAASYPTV

Cathepsin S, sequence (P25774 whole entry): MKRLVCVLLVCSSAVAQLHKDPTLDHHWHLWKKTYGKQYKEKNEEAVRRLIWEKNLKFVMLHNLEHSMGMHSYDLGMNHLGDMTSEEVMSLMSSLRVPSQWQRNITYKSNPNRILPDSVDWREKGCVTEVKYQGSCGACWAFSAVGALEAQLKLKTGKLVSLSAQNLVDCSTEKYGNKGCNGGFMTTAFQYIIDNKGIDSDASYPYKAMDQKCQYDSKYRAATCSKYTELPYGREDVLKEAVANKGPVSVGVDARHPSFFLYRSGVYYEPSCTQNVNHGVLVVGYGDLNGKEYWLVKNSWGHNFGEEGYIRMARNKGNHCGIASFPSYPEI

Ki (Cathepsin S) [nM] | Ki (Cathepsin B) [nM] | Ki (Cathepsin K) [nM] | Ki (Procathepsin L) [nM] | Structure (SMILES)
48.7 | > 15000 | 1280 |  | CCCc1ccc(-c2ccccc2OCC=O)c(F)c1F
 | > 15000 | 1510 |  | O=CCOc1ccccc1-c1ccc(F)c(F)c1F
9.6 | > 15000 | 1240 | > 15000 | CC(C)Cc1ccc(-c2ccccc2OCC=O)c(F)c1F
